Structures are written as SMILES.

The data set is described as follows: Toxicity liver stage against HepG2, at 10uM. It counts as cell-based. On the set-up: test concentration 10 uM, cell line HepG2-A16-CD81EGFP. To be noted: human, HepG2-A16-CD81EGFP cells; read-out: INHIBITION
In a few lines: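 Uninfected HepG2-A16-CD81EGFP cells, 3 × 10^3 per well, 1536-well, plated on prespotted compound at 10 μM final, parasite-free screening media added to match infected plates; puromycin 10 μM positive, DMSO 0.5% negative; run in parallel with 48 h PbLuc assay at 37 °C, 5% CO2; viability by CellTiter-Glo luminescence, normalized to controls.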
As to `O=C(NC1CCCC1)c1ccc(COCC(F)(F)F)o1`, the cytotoxicity at 10 µM came out at 10.6%.
For the compound `COc1cccc(-c2nc(C)c(C(=O)NCCC(=O)O)s2)c1`, the cytotoxicity at 10 µM worked out at 8.69%.
For `CNC(=O)CS(=O)(=O)C1CCN(S(=O)(=O)c2cccc(C(C)=O)c2)CC1` the value was 5.85%.
For `COCCN1C(=O)C2(CCC(C(=O)Nc3ccc(C)cc3)CC2)N=C1C` (stereo not given), the cytotoxicity at 10 µM stood at 12.3%.
On to `CC(C)n1cnc(-c2nc(C(=O)N3CCCC3)c3ccccn23)c1`, for which the cytotoxicity at 10 µM was determined as 6.47%.
Regarding `Cc1cccc(S(=O)(=O)N2Cc3c(CN(C)C)nn(C)c3C2)c1`, the cytotoxicity at 10 µM was -0.53%.
For `COc1ccc(NC(=O)CSc2nncn2-n2cccc2)c(OC)c1`, the cytotoxicity at 10 µM was -2.74%.
In the case of `Cc1ccc(-c2[nH]c3ccccc3c2C(=O)O)c(C)c1`, the cytotoxicity at 10 µM was 12.3%.
With `CC(C)CN1CCC2(CCN(C(=O)c3ccc(F)cc3)CC2)C1=O`, the cytotoxicity at 10 µM was 8.06%.
As to `CCn1c(SCC(N)=O)nnc1C(C)NC(=O)c1ccc(Cl)cc1` (stereo not given), the cytotoxicity at 10 µM is -36.4%.
For `CCn1nc(C)c2c1cnn2CC(=O)N1CCN(C)CC1`, the cytotoxicity at 10 µM is 4.92%.
For `c1cnnc(N[C@@H]2CC[C@@H]3CN(Cc4c[nH]c5ccccc45)C[C@@H]32)c1` the value was 3.33%; for `Nc1cc(-c2c[nH]nc2C2CCN(C(=O)C3CCCC3)C2)ccn1` (stereo not given), 7.49%; for `Cc1nc(NCc2ccccc2)cc(C(C)Cn2nc(C)c(C)c2C)n1` (stereo not given), 7.03%.
On to `Cc1noc(C)c1-c1ccc(C2CCCN2C(=O)c2cccnn2)nc1` (stereo not given), for which the cytotoxicity at 10 µM is -18.9%.
With `Cc1cccc(C(=O)N2CCCC[C@]3(C)NC(=O)CCC[C@H]23)n1`, the cytotoxicity at 10 µM was -21.3%.
For `O=C(NC1CC1)C1(Cc2cc(-c3ccc(F)cc3F)no2)CCOCC1` the value was 11%; for `Cc1nc(O)c2nnn(C[C@H]3CCCN3C(=O)c3cccs3)c2n1`, -25.6%.
For `Cc1cc(C(=O)NCc2ccc(F)cc2)c2c(C3CCCN3)noc2n1` (stereo not given) the value was 7.16%.
With `CCOc1ccccc1CCNC(=O)NCC(O)c1cccs1` (stereo not given) the figure was -4.47%; with `O=C(C1CCCC1)N1CCC(C(O)c2ccc(F)cc2)CC1` (stereo not given), 8.54%.
For the compound `N#CC(NC(=O)c1cccc2c1OCCO2)c1ccc(F)cc1F` (stereo not given), the cytotoxicity at 10 µM was -2.61%.
`CN1CCN(CCNC(=O)c2sccc2C2CC2)CC1`: the cytotoxicity at 10 µM was -149%.
Turning to `Cn1ncc2c(=O)[nH]c(N3CCCC3c3cccc(Cl)c3)nc21` (stereo not given), the cytotoxicity at 10 µM stood at 19.6%.
As to `CC(C)NC(=O)NC(C)c1ccc(-c2ccncc2)cc1` (stereo not given), the cytotoxicity at 10 µM was 0.67%.
For `COC(=O)c1ccc(N2CCN(C(=O)C3CC3)C(C)C2)cc1` (stereo not given) the value was -1.07%; for `CC(C)c1n[nH]c(C2CN(C(=O)COCC(F)(F)F)CCO2)n1` (stereo not given), -10.3%; for `Cc1cccc(S(=O)(=O)N2CSCC2C(=O)NC(C)(C)C)c1` (stereo not given), -3.75%.
For `O=C(CN1CCc2ccccc21)NCc1ccc(Cl)cc1` the value was 12.4%.
With `Cc1noc(C)c1CNC(=O)N1CCC(CN2CCC(C)CC2)CC1` the figure was 6.62%; with `O=C(Cc1ccc2c(c1)CCO2)N1CCCC1Cn1cccn1` (stereo not given), -149%.
`CC(C)n1cc(CN2CCCN(C(=O)c3ccnn3C)CC2)cn1`: the cytotoxicity at 10 µM was found to be 2.79%.
For `CC(NC(=O)C1CCCC1)c1nc(-c2ccccc2)c[nH]1` (stereo not given), the cytotoxicity at 10 µM was found to be 6%.
For the compound `CCN(CC)Cc1ccccc1NC(=O)N(C)Cc1ccc(OC)cc1`, the cytotoxicity at 10 µM was determined as 10.7%.
For the compound `COc1ncccc1C(=O)N1CCCC1c1c(C)n[nH]c1C` (stereo not given), the cytotoxicity at 10 µM was found to be 10.7%.
Take `CC(c1nnc(-c2ccccc2)o1)N1CCC(Nc2ccccc2)CC1` (stereo not given): the cytotoxicity at 10 µM came to 5.1%.
For `Cc1cnn(C2CN(Cc3noc(C)n3)C2)c1`, the cytotoxicity at 10 µM worked out at 40.3%.
As for `COc1ccc(OCC(=O)NS(=O)(=O)c2cc(F)ccc2F)cc1`, the cytotoxicity at 10 µM was -19.5%.
As for `Cc1n[nH]c(C2CN(C(=O)c3cc(Cl)c[nH]3)CCO2)n1` (stereo not given), the cytotoxicity at 10 µM came to 3.95%.
In the case of `Cc1ccc(CNCC2CCc3nnc(C(C)C)n3C2)s1` (stereo not given), the cytotoxicity at 10 µM was -4.43%.
With `O=C(N1CCCC1)N1CCc2ncnc(C3CCOC3)c2CC1` (stereo not given), the cytotoxicity at 10 µM stood at 3.45%.
Take `CS(=O)(=O)NCc1ncn2c1CN(C(=O)CC1CCCC1)CCC2`: the cytotoxicity at 10 µM amounted to 4.79%.
Regarding `Cc1ncc(CN2CCN(C(=O)N(C)C)[C@@H]3CS(=O)(=O)C[C@@H]32)cn1`, the cytotoxicity at 10 µM stood at 7.86%.
On to `Cc1cc(-c2c(C)c(-c3cnn(C)c3)nc(N)c2C#N)oc1C`, for which the cytotoxicity at 10 µM was -93.5%.
Turning to `CCc1ccc(CN2CCN(C)C3(CCC(=O)N(CC4CC4)CC3)C2)o1` (stereo not given), the cytotoxicity at 10 µM is -2.77%.
Turning to `O=C1NCC2(CCCN(C(=O)c3c[nH]nc3C3CCCCC3)C2)O1` (stereo not given), the cytotoxicity at 10 µM was determined as 8.72%.
With `CN(Cc1ccc2nsnc2c1)CC1(O)CCNC1` (stereo not given) the figure was -11.7%; with `CCc1cc(NCCC(F)(F)F)nc(N2CCOCC2)n1`, -4.65%; with `CCN(Cc1cccc(C(=O)Nc2c(C)cnn2C)c1)[C@H]1COC[C@@H]1O`, -1.58%.
`CC(c1ccon1)N(C)C(=O)C1CCN(C2CCCCC2)CC1` (stereo not given): the cytotoxicity at 10 µM was -20.2%.
For `CN1CC(C(=O)N2CCN(c3cccc(Cl)c3)C(=O)C2)NC1=O` (stereo not given) the value was -3.94%; for `CC(C)N1CCC(N2CCCC(C(=O)NCC3(C)COC3)C2)CC1` (stereo not given), -5.62%; for `CC(=O)N1CCc2c(nc(N(C)C)nc2N(C)CCO)C1`, -2.48%.
Turning to `Cc1ccccc1C(C(=O)N(C)CCc1cnn(C)c1)N(C)C` (stereo not given), the cytotoxicity at 10 µM is -3.57%.
With `Fc1ccc(N2CCN(CCCc3cn[nH]c3)CC2)cc1`, the cytotoxicity at 10 µM was -144%.
For the compound `Cc1ccc(CN2CC3(CCN(C(=O)C4CC4)CC3)CC2C(=O)O)o1` (stereo not given), the cytotoxicity at 10 µM turned out to be 1.52%.
On to `Cc1csc2c(N3CCC(NCCCc4cnn(C)c4)CC3)ncnc12`, for which the cytotoxicity at 10 µM was 0.301%.
Regarding `Cc1cccc2ncn(C(C)Cn3cccn3)c(=O)c12` (stereo not given), the cytotoxicity at 10 µM was -4.4%.
For the compound `O=C(c1cccnc1O)N1CCOC(Cc2cccc(C(F)(F)F)c2)C1` (stereo not given), the cytotoxicity at 10 µM was found to be 2.26%.
With `CC(C)c1cc(=O)[nH]c(-c2ccccc2CN2CCCC2C)n1` (stereo not given), the cytotoxicity at 10 µM amounted to 10.4%.
For the compound `Cc1cc(C(=O)N2CCc3[nH]cnc3C2C(=O)O)c(-c2ccccc2)o1` (stereo not given), the cytotoxicity at 10 µM was -1.33%.
As for `CCNC(=O)N1C[C@@H](NC(C)=O)[C@H](c2ccc(C)o2)C1`, the cytotoxicity at 10 µM was -8.82%.
`c1nc2c(c(NCCCn3cncn3)n1)CCN(CC1CCOC1)CC2` (stereo not given): the cytotoxicity at 10 µM was -10.6%.
On to `CCC(Oc1ccc(N(C)S(C)(=O)=O)cc1)C(=O)NC` (stereo not given), for which the cytotoxicity at 10 µM is 0.0646%.
Regarding `O=C(Cc1ccc(F)cc1)NCCNc1cc(N2CCCC2)ncn1`, the cytotoxicity at 10 µM was -8.37%.
On to `C[C@@H]1CN(CC(C)(C)N2CCCCC2)C[C@@]1(O)C1CC1`, for which the cytotoxicity at 10 µM was -0.519%.
For `CCOc1ncccc1NC(=O)N1CCC(CN2CCOCC2)CC1` the value was -13.6%; for `CCS(=O)(=O)c1ccccc1N1CCC(N)CC1`, 3.03%; for `Cn1cc(NC(=O)N2CCC(OCc3ccccc3)CC2)ccc1=O`, -5.75%.
With `COc1cc(CNCCc2cnn(C)c2)cc(OC)c1OC`, the cytotoxicity at 10 µM was -9.51%.
Turning to `Cc1nc(CCNC(=O)NC(C)Cn2cccn2)cs1` (stereo not given), the cytotoxicity at 10 µM was -1.85%.
With `O=C1CC(N(C(=O)c2ccc(Cl)c(Cl)c2)C2CC2)C(=O)N1` (stereo not given) the figure was 0.0791%; with `CC(NC(=O)NCCn1ccnc1)c1ccc2c(c1)OCCO2` (stereo not given), -9.44%.
Regarding `O=C(CCc1cscn1)N1CCCC(n2cncn2)C1` (stereo not given), the cytotoxicity at 10 µM was -3.81%.
In the case of `Cc1ccc(CNC(=O)CN2CCCC(Cn3cncn3)C2)cc1` (stereo not given), the cytotoxicity at 10 µM is -11.5%.
Regarding `CC(C)C(=O)N(C)CC(=O)Nc1ccc(Br)cn1`, the cytotoxicity at 10 µM is -6.22%.
With `c1cnn(CC2CCCCN2Cc2nc(-c3ccoc3)no2)c1` (stereo not given) the figure was -5.22%.
Consider `Cc1nc(C(=O)N2CCCC2c2noc(C3CC3)n2)c[nH]1` (stereo not given), for which the cytotoxicity at 10 µM is -7.06%.
As for `CN(c1cccnn1)C1CCN(C(=O)c2ccc3c(c2)COC3)CC1`, the cytotoxicity at 10 µM is -12%.
Regarding `CC(C)(C)c1n[nH]c(C2CN(C(=O)CCC3CC3)CCO2)n1` (stereo not given), the cytotoxicity at 10 µM was -12.7%.
Regarding `O=C(CCCOCc1ccccc1)N1CCCC1c1ccccn1` (stereo not given), the cytotoxicity at 10 µM is -14.4%.
For `COCCOc1ccc(NC(=O)N(C)Cc2ccsc2)cn1`, the cytotoxicity at 10 µM is -2.81%.
On to `O=C(O)c1csc(S(=O)(=O)Nc2cccc(OC(F)F)c2)c1`, for which the cytotoxicity at 10 µM is -2.63%.
Regarding `Cc1cc(C[C@@H]2COC[C@H]2NCc2ccc(Br)s2)on1`, the cytotoxicity at 10 µM amounted to 3.6%.
Regarding `CC(C)c1nn(C)cc1CNC1CCOc2ccccc21` (stereo not given), the cytotoxicity at 10 µM was 0.923%.
For `O=C(NCCc1ccncc1)[C@@H]1CC[C@@H]2[C@@H](CCN2Cc2ccco2)O1`, the cytotoxicity at 10 µM came out at 1.15%.
In the case of `Cc1cnc(N2C[C@H]3CN(Cc4csc(C)n4)C(=O)[C@H]3C2)nc1`, the cytotoxicity at 10 µM is 12%.
In the case of `CCOC1COC2(CCN(Cc3cccc(F)c3)CC2)C1` (stereo not given), the cytotoxicity at 10 µM was found to be 5.47%.
`CC(C)COC1CC2(CCN(Cc3nccn3C)CC2)C1`: the cytotoxicity at 10 µM was -158%.
For `CN1CC2(CCN(C(=O)c3cccnc3)CC2)c2cccc(F)c21` the value was 6.17%.
Turning to `Cc1ncccc1NC(=O)[C@H]1C[C@@H]2CCN(Cc3nccs3)C[C@@H]2O1`, the cytotoxicity at 10 µM was found to be 0.976%.
`c1coc(CN2CCOC3(COCCN(Cc4ccncc4)C3)C2)c1` (stereo not given): the cytotoxicity at 10 µM came out at 4.03%.
On to `CS(=O)(=O)N1C[C@H]2CC[C@@H](C1)N(C/C=C/c1ccc(F)cc1)C2`, for which the cytotoxicity at 10 µM is -15.5%.
As for `CCn1[nH]c(C)c2c(C(F)(F)F)cc(=O)nc1-2`, the cytotoxicity at 10 µM was -1.26%.
Consider `CN(C)S(=O)(=O)N1C[C@H]2CC[C@@H](C1)N(Cc1ccc3[nH]ccc3c1)C2`, for which the cytotoxicity at 10 µM came to 3.07%.
